How the values were obtained:
[1] = target: T1, Neuronal acetylcholine receptor; alpha4/beta2 (Rattus norvegicus) (UniProt P09483+P12390); assay: In vitro inhibition of [3H]cytisine binding in rat brain tissue at Nicotinic acetylcholine receptor alpha4-beta2 at 100 uM; type: tissue-based
[2] = system: Mus musculus; assay: In vivo analgesic agonist activity after subcutaneous administration, using tail-flick assay; type: functional; conditions: sc
In short: (§1)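 Male CD-1 mice (25-35 g) were dosed subcutaneously on the back at 10 mL/kg. Tail-flick latency to a focused light beam was read by photocell as the mean of two trials, with a 12 s cutoff. Percent effect was (test − baseline)/(12 − baseline latency). ED50 with CI95 came from nonlinear regression of dose-response curves.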

[3] = system: Mus musculus; assay: In vivo analgesic agonist activity after subcutaneous administration, using hotplate assay; type: functional; conditions: sc
In short: (§2)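 Male CD-1 mice (25-35 g) were dosed subcutaneously on the back at 10 mL/kg. Hotplate held at 52 °C; latency was timed to hind-paw lick or jump. Percent effect was calculated as (test − baseline latency)/(12 − baseline latency). ED50 with CI95 came from nonlinear regression of dose-response curves.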

[4] = target: T2, Neuronal acetylcholine receptor; alpha4/beta2 (Rattus norvegicus, UniProt P09483+P12390); assay: In vitro binding affinity by inhibiting [3H]cytisine binding in rat brain tissue at Nicotinic acetylcholine receptor alpha4-beta2; type: tissue-based
T2 sequence (P09483 whole entry): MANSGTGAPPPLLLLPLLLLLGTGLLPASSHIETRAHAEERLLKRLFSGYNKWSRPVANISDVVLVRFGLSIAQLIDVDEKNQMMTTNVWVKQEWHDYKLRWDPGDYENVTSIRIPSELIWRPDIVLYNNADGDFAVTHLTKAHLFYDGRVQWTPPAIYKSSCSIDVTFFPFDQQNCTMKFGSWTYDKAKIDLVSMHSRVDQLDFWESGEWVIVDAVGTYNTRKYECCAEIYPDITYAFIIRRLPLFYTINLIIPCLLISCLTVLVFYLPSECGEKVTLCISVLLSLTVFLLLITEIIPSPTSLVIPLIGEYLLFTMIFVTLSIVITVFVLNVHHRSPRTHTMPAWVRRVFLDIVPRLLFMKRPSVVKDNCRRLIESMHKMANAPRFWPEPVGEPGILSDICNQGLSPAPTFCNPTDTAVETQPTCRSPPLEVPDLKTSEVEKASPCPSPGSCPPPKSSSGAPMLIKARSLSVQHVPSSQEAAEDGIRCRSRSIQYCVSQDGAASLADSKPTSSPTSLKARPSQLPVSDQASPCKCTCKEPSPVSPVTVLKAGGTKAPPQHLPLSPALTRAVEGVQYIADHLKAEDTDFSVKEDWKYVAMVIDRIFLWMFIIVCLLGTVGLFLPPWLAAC
T2 sequence (P12390 whole entry): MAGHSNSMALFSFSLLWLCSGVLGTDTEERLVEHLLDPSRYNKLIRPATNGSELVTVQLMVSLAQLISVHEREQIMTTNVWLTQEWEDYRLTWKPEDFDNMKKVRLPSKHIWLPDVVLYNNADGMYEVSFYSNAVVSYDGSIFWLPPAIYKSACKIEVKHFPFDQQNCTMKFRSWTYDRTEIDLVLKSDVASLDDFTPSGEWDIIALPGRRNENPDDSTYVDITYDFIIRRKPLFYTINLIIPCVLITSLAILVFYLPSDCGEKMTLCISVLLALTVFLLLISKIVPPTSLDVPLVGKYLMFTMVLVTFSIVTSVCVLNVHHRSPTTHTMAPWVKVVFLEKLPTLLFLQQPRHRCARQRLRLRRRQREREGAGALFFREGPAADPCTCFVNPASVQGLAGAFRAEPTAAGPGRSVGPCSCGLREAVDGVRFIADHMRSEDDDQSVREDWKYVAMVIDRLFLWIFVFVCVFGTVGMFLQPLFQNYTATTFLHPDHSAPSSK

[5] = target: T2, Neuronal acetylcholine receptor; alpha4/beta2; assay: In vitro binding affinity by inhibiting [3H]dopamine release in rat brain tissue at Nicotinic acetylcholine receptor alpha4-beta2; type: functional, tissue-based
[6] = target: T1, Neuronal acetylcholine receptor; alpha4/beta2 (Rattus norvegicus); assay: In vitro % inhibition of [3H]cytisine binding in rat brain tissue at Nicotinic acetylcholine receptor alpha4-beta2 at 100 uM; type: tissue-based
[7] = system: Mus musculus; assay: In vivo analgesic activity was measured in mouse upon subcutaneous administration using tail-flick assay; type: functional; conditions: sc; in short: as §1
[8] = system: Mus musculus; assay: In vivo analgesic activity was measured in mouse upon subcutaneous administration using hotplate assay; type: functional; conditions: sc; in short: as §2
[9] = target: T2, Neuronal acetylcholine receptor; alpha4/beta2; assay: In vitro binding affinity by inhibiting [3H]dopamine release in rat brain tissue at aNicotinic acetylcholine receptor alpha4-beta2; type: functional, tissue-based
In short: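 Striatal slices (250 µm) from male Sprague-Dawley rats were loaded with 15 nM [3H]dopamine plus 0.1 mM ascorbic acid at 37 °C for 30 min in oxygenated Krebs-HEPES buffer pH 7.4, with domperidone present after loading. Slices were superfused with a 2 min test-drug pulse (S1), then 10 mM K+ for 2 min (S2). Five drug concentrations were used; S1/S2 fractional release ratios gave EC50.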

[10] = target: T2, Neuronal acetylcholine receptor; alpha4/beta2; assay: in vitro binding affinity by inhibiting [3H]cytisine binding in rat brain tissue at Nicotinic acetylcholine receptor alpha4-beta2
[11] = target: T1, Neuronal acetylcholine receptor; alpha4/beta2 (Rattus norvegicus); assay: In vitro inhibition of [3H]cytisine binding in rat brain tissue at Nicotinic acetylcholine receptor alpha4-beta2; type: tissue-based; conditions: concentration not given here
In short: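 Membranes were spun at 35 000g and resuspended. They were preincubated on ice for 5 min with test drug, then given 3.5 nM [3H]cytisine for 90 min at 2 °C. Nonspecific binding was taken with 1 mM (-)-nicotine. Drug concentrations were run in triplicate, with filtration and scintillation counting.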

c1cc(N2C3CCC2CC3)ccn1
inhibition [1]: < 50%

Clc1ccc(C2CC3CCC2N3)cn1 (stereo in doubt; 1) [EPIBATIDINE]
ED50 [2]: 0.00046 mg/kg | ED50 [3]: 0.00072 mg/kg

c1cncc(CCN2C3CCC2CC3)c1
Ki [4]: 2.23 µM

Clc1ccc(CN2C3CCC2CC3)cn1
EC50 [5]: 0.079 µM | Ki [4]: 0.245 µM | ED50 [2]: 11.1 mg/kg | ED50 [3]: 12.2 mg/kg

Cc1ccc(N2C3CCC2CC3)cc1
inhibition [6]: < 50%

c1ccc(CN2C3CCC2CC3)nc1
Ki [4]: 31.3 µM

c1ccc2ncc(N3C4CCC3CC4)cc2c1
inhibition [1]: < 50%

c1cncc(CN2C3CCC2CC3)c1
Ki [4]: 0.098 µM | ED50 [7]: 12.4 mg/kg | ED50 [8]: 5.36 mg/kg | EC50 [9]: 0.0014 µM

c1ccc2c(N3C4CCC3CC4)cncc2c1
inhibition [1]: < 50%

Ic1ccc(N2C3CCC2CC3)nc1
inhibition [1]: < 50%

c1ccc(N2C3CCC2CC3)nc1
inhibition [1]: < 50%

O=c1cccc2n1C[C@@H]1CNC[C@H]2C1 [CYTISINICLINE]
EC50 [5]: 0.0088 µM | Ki [10]: 0.0042 µM

c1cc(CN2C3CCC2CC3)ccn1
inhibition [1]: < 50%

COc1ccc(N2C3CCC2CC3)cn1
inhibition [1]: < 50%

c1ccc2nc(CN3C4CCC3CC4)ccc2c1
inhibition [11]: < 50%

c1cncc(N2C3CCC2CC3)c1
inhibition [1]: < 50%
